# How the values were obtained:
# K562 = experiment: Inhibitory concentration in vitro for cytotoxic activity against K 562 human chronic myelogenous leukemia cells; assay type: functional, cell-based
# Outline: (§1)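 MTT assay in 96-well plates, seeding 400–1000 cells/well. Cells recover 24 h, then drug in medium is added, three wells per dose. Incubate 5 days at 37 °C in 5% CO₂. Add MTT (3 mg/mL) for 3 h, dissolve formazan in DMSO, read at 540 nm minus 620 nm. Percent growth inhibition per dose comes from duplicate experiments, reported as mean and SD; IC50 is derived from these.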
# Saccharomyces cerevisiae = experiment: Antimicrobial activity against Saccharomyces cerevisiae after 48 hr incubation; assay type: functional
# Outline: (§2)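 Agar diffusion on cellulose disks loaded with 200 µg compound each. Bacteria read after 96 h, yeasts after 48 h. Activity is recorded as the radius in mm, or percent, of the inhibition zone. Squalestatin S1 (200 µg/disk) served as control in the yeast assay.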
# [1] = system: Schizosaccharomyces pombe; experiment: (§3) Antimicrobial activity against Schizosaccharomyces pombe after 48 hr incubation; assay type: functional; set-up: concentration or dose not given beside the values; outline: as §2
# Escherichia coli [2] = experiment: Antimicrobial activity against Escherichia coli after 96h incubation; assay type: functional; outline: as §2
# A2780 = experiment: Inhibitory concentration in vitro for cytotoxic activity against A 2780 human ovarian carcinoma cells; assay type: functional, cell-based; outline: as §1
# Escherichia coli [3] = experiment: Antimicrobial activity against the Escherichia coli after 96 hr incubation; assay type: functional; set-up: concentration or dose not given beside the values; outline: as §2
# Bacillus subtilis [4] = experiment: Antimicrobial activity against Bacillus subtilis after 96 hr incubation; assay type: functional; set-up: concentration or dose not given beside the values; outline: as §2
# Candida albicans [5] = experiment: Antimicrobial activity against Candida albicans after 48 hr incubation; assay type: functional; outline: as §2
# [6] = system: Schizosaccharomyces pombe; experiment: as §3; assay type: functional; outline: as §2
# Bacillus subtilis [7] = experiment: Antimicrobial activity against Bacillus subtilis after 96h incubation; assay type: functional; outline: as §2
# Staphylococcus aureus [8] = experiment: Antimicrobial activity against Staphylococcus aureus after 96h incubation; assay type: functional; outline: as §2
# Staphylococcus aureus [9] = experiment: The compound was evaluated for anti microbial activity against Staphylococcus aureus after 96 hr incubation; assay type: functional; set-up: concentration or dose not given beside the values; outline: as §2
# Candida albicans [10] = experiment: Anti fungal activity against Candida albicans after 48 hr incubation; assay type: functional; set-up: concentration or dose not given beside the values; outline: as §2
SMILES,IC50 (K562),Inhibition (Saccharomyces cerevisiae),Inhibition [1],Inhibition (Escherichia coli [2]),IC50 (A2780),Inhibition (Escherichia coli [3]),Inhibition (Bacillus subtilis [4]),Inhibition (Candida albicans [5]),Inhibition [6],Inhibition (Bacillus subtilis [7]),Inhibition (Staphylococcus aureus [8]),Inhibition (Staphylococcus aureus [9]),Inhibition (Candida albicans [10])
Cc1cc(CCc2ccccc2)cc(=O)o1,> 50 µM,0 mm,11.4%,20 mm,> 50 µM,22.7%,20.5%,0 mm,10 mm,18 mm,0 mm,–,–
Cc1cc(-c2ccc(C=O)cc2)cc(=O)o1,26 µM,0 mm,15.9%,15 mm,19.2 µM,17%,20.5%,0 mm,14 mm,18 mm,18 mm,20.5%,–
CCCCCCC#Cc1cc(C)oc(=O)c1,20.3 µM,0 mm,54.5%,17 mm,3.4 µM,19.3%,19.3%,0 mm,48 mm,17 mm,18 mm,20.5%,–
Cc1cc(-c2ccc(Cl)cc2)cc(=O)o1,> 50 µM,0 mm,–,20 mm,> 50 µM,22.7%,20.5%,0 mm,0 mm,18 mm,20 mm,22.7%,–
CCCCc1cc(C)oc(=O)c1,> 50 µM,0 mm,–,22 mm,> 50 µM,25%,22.7%,0 mm,0 mm,20 mm,0 mm,–,–
COc1ccc(-c2cc(C)oc(=O)c2)cc1,> 50 µM,0 mm,22.7%,20 mm,> 50 µM,22.7%,19.3%,0 mm,20 mm,17 mm,0 mm,–,–
CCCCCCCCc1cc(C)oc(=O)c1,–,0 mm,34.1%,22 mm,–,25%,21.6%,20 mm,30 mm,19 mm,18 mm,20.5%,22.7%
CCOCCc1cc(C)oc(=O)c1,> 50 µM,–,–,–,> 50 µM,–,–,–,0 mm,–,–,–,–
CCCCCc1cc(C)oc(=O)c1,> 50 µM,0 mm,25%,22 mm,> 50 µM,25%,26.1%,0 mm,22 mm,23 mm,0 mm,–,–
CCCCCCc1cc(C)oc(=O)c1,> 50 µM,0 mm,29.5%,25 mm,> 50 µM,28.4%,23.9%,11 mm,26 mm,21 mm,0 mm,–,12.5%
Cc1cc(C#Cc2ccc([N+](=O)[O-])cc2)cc(=O)o1,–,0 mm,10.2%,0 mm,–,–,6.8%,0 mm,9 mm,6 mm,0 mm,–,–
CC(=O)Nc1ccc(C#Cc2cc(C)oc(=O)c2)cc1,–,0 mm,–,0 mm,–,–,6.8%,0 mm,0 mm,6 mm,16 mm,18.2%,–
Cc1cc(C#Cc2ccccc2)cc(=O)o1,4 µM,0 mm,42%,20 mm,1.8 µM,22.7%,21.6%,0 mm,37 mm,19 mm,0 mm,–,–
CCC/C=C/c1cc(C)oc(=O)c1,–,0 mm,31.8%,19 mm,–,21.6%,18.2%,16 mm,28 mm,16 mm,20 mm,22.7%,18.2%
Cc1cc(-c2ccccc2)cc(=O)o1,> 50 µM,0 mm,–,20 mm,> 50 µM,22.7%,20.5%,0 mm,0 mm,18 mm,18 mm,20.5%,–
Cc1ccc(-c2cc(C)oc(=O)c2)cc1,> 50 µM,0 mm,–,18 mm,> 50 µM,20.4%,21.6%,0 mm,0 mm,19 mm,0 mm,–,–
CCCCC#Cc1cc(C)oc(=O)c1,15.5 µM,0 mm,51.1%,20 mm,7 µM,22.7%,19.3%,20 mm,45 mm,17 mm,0 mm,–,22.7%
Cc1cc(/C=C/c2ccccc2)cc(=O)o1,> 50 µM,0 mm,20.5%,17 mm,> 50 µM,19.3%,20.5%,0 mm,18 mm,18 mm,0 mm,–,–
CCCC/C=C/c1cc(C)oc(=O)c1,–,0 mm,45.5%,18 mm,–,20.5%,20.5%,24 mm,40 mm,18 mm,0 mm,–,27.3%

# Reference: ChEMBL document CHEMBL1135862, “Bioactive 4-substituted-6-methyl-2-pyrones with promising cytotoxicity against A2780 and K562 cell lines” (Bioorg Med Chem Lett, 2002)
